# Assay results published in ChEMBL document CHEMBL3400116, “Synthesis and activities towards resistant cancer cells of sulfone and sulfoxide griseofulvin derivatives” (Bioorg Med Chem Lett, 2015).
# Tests used:
# [1] = Antiproliferative activity against exponentially growing adherent human SCC114 cells assessed as inhibition of cell proliferation after 72 hrs by luminescence detection based ATPlite assay; assay type: functional; conditions: SCC114, 72 h
# Method in brief: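 SCC-114 cells seeded at 10^3 cells/well in 96-well plates and left to grow exponentially as adherent cultures. After 72 h exposure at 37 °C in 5% CO2, viability was read by ATPlite luminescence of ATP from viable cells. IC50 came from nonlinear regression with a sigmoidal dose-response and variable Hill slope.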
# [2] = test system: HCC1937; assay: Antiproliferative activity against exponentially growing adherent human HCC1937 cells assessed as inhibition of cell proliferation after 48 hrs by luminescence detection based ATPlite assay; conditions: HCC1937, 48 h
# [3] = test system: HCC1937; assay: Antiproliferative activity against exponentially growing adherent human HCC1937 cells assessed as inhibition of cell proliferation at 10 uM after 48 hrs by luminescence detection based ATPlite assay; conditions: HCC1937, 48 h
Compound,IC50 [1],IC50 [2],inhibition at 10 µM [3]
COc1cc(OC)c2c(c1Cl)O[C@]1(C2=O)C(S(=O)(=O)c2ccccc2)=CC(=O)C[C@H]1C,1000 nM,1600 nM,
COc1cc(OC)c2c(c1Cl)O[C@]1(C2=O)C(OCc2ccccc2)=CC(=O)C[C@H]1C,980 nM,> 10000 nM,0%
COc1cc(OC)c2c(c1Cl)O[C@]1(C2=O)C(S(C)(=O)=O)=CC(=O)C[C@H]1C,1900 nM,> 10000 nM,40%
COc1cc(OC)c2c(c1Cl)O[C@]1(C2=O)C(S(=O)(=O)Cc2ccccc2)=CC(=O)C[C@H]1C,400 nM,1400 nM,
COc1cc(OC)c2c(c1Cl)O[C@@]1(C=C([S+]([O-])c3ccccc3)C(=O)C[C@H]1C)C2=O (some centres undefined),250 nM,400 nM,
COc1cc(OC)c2c(c1Cl)O[C@]1(C2=O)C(S(=O)(=O)CCN(C)C)=CC(=O)C[C@H]1C,2800 nM,5900 nM,
CCC1=C[C@@H]2CN(C1)Cc1c([nH]c3ccccc13)[C@@](C(=O)OC)(c1cc3c(cc1OC)N(C)[C@H]1[C@@](O)(C(=O)OC)[C@H](OC(C)=O)[C@]4(CC)C=CCN5CC[C@]31[C@@H]54)C2 [VINORELBINE],0.07 nM,> 10000 nM,0%
COC1=CC(=O)C[C@@H](C)[C@]12Oc1c(Cl)c(OC)cc(OC)c1C2=O [GRISEOFULVIN],6400 nM,> 10000 nM,0%
CC(=O)O[C@H]1C(=O)[C@@]2(C)[C@H]([C@H](OC(=O)c3ccccc3)[C@]3(O)C[C@H](OC(=O)[C@H](O)[C@@H](NC(=O)c4ccccc4)c4ccccc4)C(C)=C1C3(C)C)[C@]1(OC(C)=O)CO[C@@H]1C[C@@H]2O [PACLITAXEL],0.3 nM,> 10000 nM,0%
COc1cc(OC)c2c(c1Cl)O[C@@]1(C=C(S(=O)(=O)c3ccccc3)C(=O)C[C@H]1C)C2=O,400 nM,700 nM,
COc1cc(OC)c2c(c1Cl)O[C@@]1(C=C(S(=O)(=O)Cc3ccccc3)C(=O)C[C@H]1C)C2=O,,900 nM,
COc1cc(OC)c2c(c1Cl)O[C@@]1(C=C([S+]([O-])Cc3ccccc3)C(=O)C[C@H]1C)C2=O (some centres undefined),20 nM,,
COc1cc(OC)c2c(c1Cl)O[C@]1(C2=O)C(SCCN(C)C)=CC(=O)C[C@H]1C,1450 nM,> 10000 nM,0%
C/C(=C\c1csc(C)n1)[C@@H]1C[C@@H]2O[C@]2(C)CCC[C@H](C)[C@H](O)[C@@H](C)C(=O)C(C)(C)[C@@H](O)CC(=O)O1 [PATUPILONE],0.17 nM,> 10000 nM,0%
COc1cc(OC)c2c(c1Cl)O[C@]1(C2=O)C(SCc2ccccc2)=CC(=O)C[C@H]1C,,> 10000 nM,
